Screening results: PubChem, Broad Institute
A1 apoptosis 2 = compounds inhibiting A1, read as caspase activation. MEF A1-2A-BIM cells, caspase-Glo luminescence, 3 h; percent of clofoctol response, DMSO zero. caspase activation, % (test concentration not listed). 24,000 tested, under 10 active; in the data active = caspase activation above about 5.9%
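system = A1-2A-BIM-expressing MEF cells | quantity = 2500 MEF cells/well | dosing = 50 nL compound per well, pinned | schedule = overnight cell settling, then 3 h compound exposure, 37 °C | signal = luminescence from DEVD-luciferin Caspase-Glo reagent, 1:1 in 50 mM HEPES, 1 h RT | read-out = Caspase-3/7 activation, seen as rise in luminescence signal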
INS-1E rescue = preserves ATP levels in cytokine-treated INS-1E cells; 20,000 compounds, 0.1% hits; INS-1E cytokine-induced death, ATP luminescence, 48 h; normalised: neutral wells 0, positive control 100; protection from cytokine-induced ATP loss, % at 10 µM;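 active = mean replicate protection from cytokine-induced ATP loss at least 50% and at least 75% of replicates each reaching 50%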
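Material: INS-1E rat cells; Quantity: 8000 cells/well; Buffer or medium: phenol-red-free RPMI with 5% fetal bovine serum; Probe or stimulus: cytokine cocktail of IFN-γ, TNF-α and IL-1β; Compound dosing: single test concentration per compound, delivered by pin transfer; Incubation: 48 h co-treatment, 10 min post-lysis read; Signal: CellTiter-Glo luminescence.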
T cruzi HTS = inhibitors of intracellular Trypanosoma cruzi | intracellular Trypanosoma cruzi in host cells, plate reader | activity score (inhibition), % at 5.01 µM | 22,000 compounds, 4.9% hits | AID 651903; in the data active = activity score above about 55%;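 note: parasites and compound incubated about four days before reading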
Large screens that a line does not name were inactive. The entries come from a sample that favours hits as a whole.

C[C@@H]1CCCCO[C@H](CN(C)CC2CCCCC2)[C@@H](C)CN([C@H](C)CO)C(=O)c2cc(NC(=O)Nc3ccc4c(c3)OCO4)ccc2O1	T cruzi HTS 79 (no result: A1 apoptosis 2)
C[C@H]1CN([C@@H](C)CO)C(=O)c2cccc(NC(=O)c3ccncc3)c2O[C@H]1CN(C)Cc1ccc2c(c1)OCO2	T cruzi HTS 62
Cc1noc(C)c1NC(=O)Nc1ccc2c(c1)CC(=O)N([C@@H](C)CO)C[C@@H](C)[C@@H](CN(C)Cc1ccc(Oc3ccccc3)cc1)O2	none (no result: A1 apoptosis 2, T cruzi HTS)
C[C@@H]1CN([C@H](C)CO)C(=O)c2cccc(NS(=O)(=O)c3ccc(Cl)cc3)c2O[C@H]1CN(C)Cc1ccc(Oc2ccccc2)cc1	T cruzi HTS 58
C[C@@H]1CCCCO[C@@H](CN(C)S(=O)(=O)c2ccc(Cl)cc2)[C@@H](C)CN([C@@H](C)CO)C(=O)c2cc(NC(=O)c3ccncc3)ccc2O1	none (no result: INS-1E rescue, T cruzi HTS)
C[C@H]1CN([C@@H](C)CO)C(=O)c2cccc(NC(=O)Nc3ccc(F)cc3)c2O[C@@H]1CN(C)C(=O)Nc1ccc(C(F)(F)F)cc1	none
C[C@@H]1CN([C@@H](C)CO)C(=O)c2cccc(NC(=O)NC3CCCCC3)c2O[C@@H]1CN(C)Cc1ccccc1	none
C[C@H](CO)N1C[C@H](C)[C@H](CN(C)C(=O)Nc2ccc3c(c2)OCO3)Oc2ncc(C#CC(C)(C)O)cc2C1=O	none (no result: A1 apoptosis 2)
C[C@H](CO)N1C[C@H](C)[C@H](CN(C)Cc2ccc(-c3ccccc3)cc2)Oc2ccc(NC(=O)NC3CCCCC3)cc2CC1=O	none (no result: A1 apoptosis 2)
C[C@@H]1CCCCO[C@@H](CN(C)C(=O)Nc2ccc3c(c2)OCO3)[C@@H](C)CN([C@H](C)CO)C(=O)c2cc(NS(=O)(=O)c3cccs3)ccc2O1	none (no result: A1 apoptosis 2)
C[C@H]1CN([C@@H](C)CO)C(=O)c2cccc(NS(=O)(=O)c3ccccc3)c2O[C@@H]1CN(C)CC1CCCCC1	none (no result: A1 apoptosis 2)
COc1ccc(S(=O)(=O)Nc2ccc3c(c2)C(=O)N([C@@H](C)CO)C[C@H](C)[C@@H](CN(C)S(=O)(=O)c2ccc(OC)cc2)OCCCC[C@H](C)O3)cc1	none (no result: INS-1E rescue, T cruzi HTS)
C[C@@H]1CN([C@@H](C)CO)C(=O)c2cccc(NC(=O)Nc3ccc(C(F)(F)F)cc3)c2O[C@@H]1CN(C)Cc1ccc(Cl)c(Cl)c1	T cruzi HTS 79
C[C@@H]1CN([C@@H](C)CO)C(=O)c2cccc(NC(=O)Nc3ccc(F)cc3)c2O[C@@H]1CN(C)Cc1ccc(Cl)c(Cl)c1	none
C[C@H]1CN([C@@H](C)CO)C(=O)Cc2cc(NC(=O)Cc3ccccc3)ccc2O[C@@H]1CN(C)Cc1ccc2c(c1)OCO2	T cruzi HTS 57.4
COc1ccc(S(=O)(=O)Nc2ccc3c(c2)CC(=O)N([C@H](C)CO)C[C@@H](C)[C@H](CN(C)Cc2ccccc2)O3)cc1	T cruzi HTS 66
Cc1ccc(S(=O)(=O)Nc2ccc3c(c2)CC(=O)N([C@@H](C)CO)C[C@@H](C)[C@@H](CN(C)Cc2ccc(-c4ccccc4)cc2)O3)cc1	T cruzi HTS 71
C[C@@H]1CN([C@@H](C)CO)C(=O)c2cccc(NC(=O)c3ccc(-c4nccs4)cc3)c2O[C@H]1CN(C)C(=O)Nc1ccc(C(F)(F)F)cc1	T cruzi HTS 68 (no result: A1 apoptosis 2)
C[C@H]1CN([C@@H](C)CO)C(=O)c2cccc(NC(=O)NC3CCCCC3)c2O[C@@H]1CN(C)Cc1ccc(Oc2ccccc2)cc1	none (no result: A1 apoptosis 2)
C[C@H](CO)N1C[C@H](C)[C@H](CN(C)Cc2ccc(Cl)c(Cl)c2)Oc2c(NC(=O)Nc3ccccc3)cccc2C1=O	none
C[C@H]1CN([C@@H](C)CO)C(=O)Cc2cc(NC(=O)NC3CCCCC3)ccc2O[C@@H]1CN(C)Cc1ccc(Cl)c(Cl)c1	T cruzi HTS 65
COC(=O)CCCCCCC(=O)N/N=C/c1cc2c(cc1Br)OCO2	none
C[C@H](CO)N1C[C@H](C)[C@@H](CN(C)Cc2ccc(Oc3ccccc3)cc2)Oc2c(NC(=O)NC3CCCCC3)cccc2C1=O	T cruzi HTS 70 (no result: A1 apoptosis 2)
C[C@@H]1CN([C@H](C)CO)C(=O)Cc2cc(NC(=O)C3CCCCC3)ccc2O[C@H]1CN(C)Cc1ccc(-c2ccccc2)cc1	T cruzi HTS 57
C[C@H]1CN([C@@H](C)CO)C(=O)Cc2cc(NC(=O)Nc3ccc(C(F)(F)F)cc3)ccc2O[C@@H]1CN(C)S(=O)(=O)c1ccc(F)cc1	none
